Assay results as given in the EternaBench riboswitch data.

Tested on: MS2 coat protein
Test: apparent Kd, MS2 coat protein; higher = weaker binding; RNA-MaP array; FMN 200 µM where present
In short: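 Green signal from SNAP-549-labelled MS2 coat protein was normalised to red-channel RNA signal and to the median Fmax of control clusters. The protein was titrated from 0.7 or 1.5 nM, doubling to 3 µM, without and then with constant ligand, over designs transcribed by stalled E. coli RNA polymerase on Illumina sequencing-chip clusters, in 100 mM Tris-HCl pH 7.5, 80 mM KCl, 4 mM MgCl2, BSA, DTT, yeast tRNA and Tween-20. The apparent Kd is the median of filtered per-cluster binding-curve fits.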

[1] = designed as: ON switch for flavin mononucleotide, no ligand
[2] = ligand present: flavin mononucleotide, designed as: ON switch for flavin mononucleotide
[3] = designed as: OFF switch for flavin mononucleotide, no ligand
[4] = ligand present: flavin mononucleotide, designed as: OFF switch for flavin mononucleotide

| Sequence | apparent Kd [1] | apparent Kd [2] | apparent Kd [3] | apparent Kd [4] |
| --- | --- | --- | --- | --- |
| UUUUGUUUACAAGGAUAUCAAUUAUUUAUACUUCCUACAUGAGGAUCACCCAUGUUUUUAUAUUUUGAGAAGGUGUAAUGUCGG | 40.4 nM | 39 nM |  |  |
| CAAUUUAUGUCAGGAUAUACAAUACAAUGAUUAGUAGAAGGGAUUAAUACAUGAGGAUCACCCAUGUCAUGUGUCAUCGUGCCC |  |  | 24 nM | 20.7 nM |
| AAACCGUGUGGAGGAUAUGCAGUUGAGGUGAGGUGGCAACUCUAUACGACAGCAGAAGGCCACAUGAGGAUCACCCAUGUAGGU |  |  | 251 nM | 73.6 nM |
| UACAUGAGGAUCACCCAUGUUAACAUGGAGUUGUUAUAUCUGAGAAGGGUAAUAUUACAUUAAGUACAGGAUAUCAAUGAUGUU |  |  | 45.2 nM | 18.4 nM |
| GGGCCGAAAGGCCCGCGGGCCCGGGAGGAUAUACAUGAGGAUCACCCAUGUCCGGCGAAAGCCGGGUAGAAGGCCCGGGCCCGC |  |  | 5.38 nM | 7.03 nM |
| GGAUAGGACAGAGGAUAUACAGAUAGGAUCUACUAUCAAACAAUCCUGACAUGAGGAUCACCCAUGUAGAAGGCUGUCCUAUCG |  |  | 24.6 nM | 85.1 nM |
| GCCUCACAUGAGGAUCACCCAUGUCAGGAUAUGCCGAUCUUAUGGUCUGGUACGACGAGCAGAAGGGACAUGCA |  |  | 19.5 nM | 57.9 nM |
| ACACGGUAUGUAGGAUAUGCAUAGCAUUGCUAUGCAGAAGGACAUGAGGAUCACCCAUGUAUGUAUUCCAUACUAAUCCCGUGG |  |  | 5.77 nM | 5.74 nM |
| GGUGCGUAUGUGAGGAUAUGCUGGUCCUUGGAUCAGCAGAAGGCACAUGAGGAUCACCCAUGUGGUGUCGUACG |  |  | 68.9 nM | 516 nM |
| UGUACAUUAUUAAGUAAUUAGGCGAAGGAUAUAUAACAUGAGGAUCACCCAUGUACUAAGUUGAAGUAGAAGGUUGAGCAUUUC | 19 nM | 15.7 nM |  |  |
| CGUUUUCACAUUUUAGUGUUUUAUACAGAAGGCCAUACACAUGAGGAUCACCCAUGUCAGGAAUUGGAGGAUAUGUUAUUGACG | 5.92 nM | 4.85 nM |  |  |
| AUCAGCUCGUUAGGAUAUACGUCACUGCGUCAGCAGUGUGGUAAGAUCACAUGAGGAUCACCCAUGUAGAAGGGACGAGCUGAU |  |  | 12.8 nM | 94.2 nM |
| CGUCCUUAGUGAGGAUAUCAGAAACUACGGAAAUGAGAAGGCACAUGAGGAUCACCCAUGUAAAUAACGGCCGGUCUUGGCAGC |  |  | 7.27 nM | 15.2 nM |
| UAAUAAUUAUGAGGAUAUAUACAACAUGAGGAUCACCCAUGUACCCAUGUAGUAGAAGGCAUAUUUUUAUUUAAUAAUAUAACU | 60.4 nM | 27.6 nM |  |  |
| AUUAUUUACAUAGGAUAUUGUUACAUGAGGAUCACCCAUGUUUUCAUGGUAUUAAUAUAUUAUUUCAAGAAGGAUGUUGUUACA | 32.2 nM | 19.6 nM |  |  |
| AAGAUGUAAGGAUAUGCUGCUCGUCACUUGCGUGAUGAGUAGCAGAAGGUACAUGAGGAUCACCCAUGUAAAGA |  |  | 30.4 nM | 43.3 nM |
| AAAUACCUUGUGAUCAGCGUAACAUGAGGAUCACCCAUGUUGCAGGAUAUCGAACCCAGUCAGUACGAGAAGGGCAAUAGUGUU |  |  | 7.16 nM | 11.6 nM |
| AGGUUGUGAGGAUAUUAGUUAUAUGAAUGGAGGAGUAUGGCUGAGAAGGCACAUGAGGAUCACCCAUGUAGAUC |  |  | 120 nM | 420 nM |
| UUGUUAUAUGUAGGAUAUGCAUAUUAUUAUUGUGCAGAAGGACAUGAGGAUCACCCAUGUAUAUUAUUAUUAUAUAUUAUAUAU |  |  | 31.4 nM | 46 nM |
| ACAUGUCGUGAGAAGGACGGCGUGCAUAGCGCCGUAGGAUAUCAAGACAUGAGGAUCACCCAUGUACGCGUGUCCAGCCGUGCU |  |  | 65.2 nM | 342 nM |
| CGUCGUCUACGACGCACAUGAGGAUCACCCAUGUGGCAGACACAGGAUAUCCGUUGGAAUGUCCAGGAGAAGGGUGAUCGCAUA | 38.6 nM | 77.5 nM |  |  |
| AAUAACAGAGGAUAUACUGUUUUAUGUGUUUGUUAUUUUGAACAUGAGGAUCACCCAUGUAGAAGGCUGAUUAA |  |  | 41.2 nM | 38.2 nM |
| GCAAUCGAGGGAGGAUAUUGUGAGAUGGUGACAUGAGGAUCACCCAUGUGACGAGAAGGCCCAGUGCGCCCGCUUAACUGCUGA |  |  | 37.4 nM | 210 nM |
| UAUUAAUACGAAGGAUAUGGUUACAUGAGGAUCACCCAUGUAUGUAUUUUGAUCUAAUAAUUUAACCAGAAGGUCGAAUAUAAA |  |  | 40.6 nM | 77.3 nM |
| AUCAGCUCGUCAGGAUAUACGUCACUGCGUCAGCAGUGUGGUAAGAUUACAUGAGGAUCACCCAUGUAGAAGGGACGAGCUGAU |  |  | 6.38 nM | 8.59 nM |
| UGGUUGUCAGGAUAUUGGGUAUUCAACUUUAGUUUUAUAUUCGAGAAGGGACAUGAGGAUCACCCAUGUUACGU |  |  | 36.2 nM | 166 nM |
| AAGAUGCGGGUAGGAUAUGGAGAGAAAGAAAGACCAGAAGGAUUGGUCACACAACAUGAGGAUCACCCAUGUGUGUGUUGCGAA |  |  | 14.1 nM | 11.9 nM |
| UGGUACAUGGGAGGAUAUGGGUUGUUAACAUGAGGAUCACCCAUGUUAUGCCGAAAGGCAAAGAACUAGAAGGCCCAUGUACCU | 21.9 nM | 16.4 nM |  |  |

| Sequence | apparent Kd [1] | apparent Kd [2] | apparent Kd [3] | apparent Kd [4] |
| --- | --- | --- | --- | --- |
| GAGAUGACAGUCAGGAUAUCUGUAGGGCGGACUUAAGAGAAGGGACAUGAGGAUCACCCAUGUGUGAUUGGUUU |  |  | 266 nM | 347 nM |
| AAGAAGUGAGGAUAUGCAGUGGCCUGUAGACGCAAGCACUUGUAGAAGGCACAUGAGGAUCACCCAUGUUUAAA |  |  | 35 nM | 32.8 nM |
| AAUAACAGAGGAUAUACUGUUUUAUGUGUUUGUUAUUUUAAACAUGAGGAUCACCCAUGUAGAAGGCUGAAUGA |  |  | 21.5 nM | 24.5 nM |
| AGUGGGUGUGAUAAAUAGUGGAAGUAGGAUAUGGGCUUACAUGAGGAUCACCCAUGUAUACAGCGCCAGAAGGACUGGACUGUA | 75.3 nM | 34.6 nM |  |  |
| GGUGCGUAUGUGAGGAUAUGCUGGUCCUUGGAUCAGCAGAAGGCACAUGAGGAUCACCCAUGUGGUGUCGUCCC |  |  | 426 nM | 21.1 nM |
| ACCGACACUUACAUGAGGAUCACCCAUGUGUGUAAUCGGACACAGGAUAUCCAUGGUAAGUAUCGGGAGAAGGGUGGAAAGAAA | 88.9 nM | 233 nM |  |  |
| UGAGCCUCGUGAGGAUAUACAUGAGGAUCACCCAUGUAAUAGGAUGAACGGUGGAAACACCGAAUGUAGAAGGCACGAGGCUCA |  |  | 82.2 nM | 869 nM |
| UGAUAGGACAGAGGAUAUACGAAAGGCGAUCCAUACAUGAGGAUCACCCAUGUAGAAGGCUGUCCUAUCUAAGUCGGAAACGAC |  |  | 84.9 nM | 16.9 nM |
| GCCGUACAUGAGGAUCACCCAUGUCAGGAUAUUUAGCACUCGGAAUUUCCGAGAGGUCAAAGAAGGGACAUUGC |  |  | 17.5 nM | 26.9 nM |
| GGCUGUCGGUCGGGUCAUCCACAUGAGGAUCACCCAUGUAGGAGAAGGGUCCGCCAGGCUUGUGGAUAGGAUAUCCUAGAAUGA |  |  | 5.45 nM | 5.52 nM |
| GUUUUGAUAGGAUAUACAUGAGGAUCACCCAUGUCCCACCCGUUACCUAUGACCAUAUGUAGAAGGAUCGUUUG |  |  | 98.1 nM | 83.9 nM |
| AGUUACAAACACAACAUGAGGAUCACCCAUGUACUCUCAUGUAAGGAUAUACAUUCGUAUAGAAAGUAGAAGGUACUAAUUAUG | 515 nM | 340 nM |  |  |
| GAGUGCUUAGGAUAUACAUGAGGAUCACCCAUGUGCUUCAGCUAGGAGACUAGCAUUGGUAGAAGGAAGUACUC |  |  | 14.5 nM | 48.6 nM |
| UGUCGGAGCAGAGGAUAUUACAUGAGGAUCACCCAUGUAUGAACCAAUAGCUGGAAACGGCAAUGUAAGAAGGCUGCUCCGACA |  |  | 13.1 nM | 171 nM |
| GAACGUAAAGAGAAGGGCUACUGGUUGAAACCUGCGGCCUCUGGAACAUGAGGAUCACCCAUGUAGCAGGAUAUCUUUGCAUUA |  |  | 146 nM | 18.9 nM |
| CUUUUGUGAGGAUAUUGGUAGUAAAUGAAUAAAAUUAUUACCGAGAAGGCACAUGAGGAUCACCCAUGUUCCUC |  |  | 47.7 nM | 491 nM |
| UGAAAUCAUGUAGGAUAUGCAUGGCGAAGCUACGCAGAAGGACAUGAGGAUCACCCAUGUUCUGGCUACCGAGUUCGGUGGCAA |  |  | 22.1 nM | 105 nM |
| GCAUACAUUCGAGGAUAUCGGUGAACAAAUUAACGAGAAGGCGAUAGAAUGUUUCAUCUUAUGAACAUGAGGAUCACCCAUGUA | 39.3 nM | 27.9 nM |  |  |
| UGAGCGACCACAGGAUAUACUUGAGAAGACCGAGUAGAAGGGUGGAAGAGCAUGCAGUGACAUGAGGAUCACCCAUGUGGUUGG | 97 nM | 65.8 nM |  |  |
| UCUUAAUUGAUCCUAUUUACCAACAUGAGGAUCACCCAUGUGCAGGAUAUGCUAAAGAUAGAUAAGCAGAAGGGCAUUUACCGC |  |  | 213 nM | 484 nM |
| GGGUACAUCGGAGGAUAUCAUGUAAAUACAUGAGGAUCACCCAUGUCGAUGGAGACAUCGGAGAUUGAGAAGGCCGAUUUACCG | 184 nM | 8.4 nM |  |  |
| UCGCUGCGAGGAUAUACGUGCGCGCGCGCGCGCGCGCGCGUACAUGAGGAUCACCCAUGUAGAAGGCGCUCUGC |  |  | 39.7 nM | 36.6 nM |
| GGGUACAUCGGAGGAUAUCAUGUAUAUACAUGAGGAUCACCCAUGUCGUACGAGAGUACGGAGAUUGAGAAGGCCGAUGUACCG | 39.4 nM | 14.4 nM |  |  |
| UGGCCUUUAGGAUAUCGGGUCUUUAACAUGAGGAUCACCCAUGUGGCACUCUCUUGAGAACGAGAAGGAAAACCCG |  |  | 23.2 nM | 23.7 nM |
| GCAGCGCCUGACAUGAGGAUCACCCAUGUUAGAUUGUUAAGUCAGGAUAUAGUCUAGAAACUAGACUAGAAGGGAUUUGCUGCU | 9.08 nM | 6.83 nM |  |  |
| GUGACGAAUGUAGGAUAUGCUGAGGAUAACUCAGCAGAAGGACAUGAGGAUCACCCAUGUACUAAUAGUGAUAAUAAACGUCAC |  |  | 14.8 nM | 82.5 nM |
| AGCCGCUUAGGAUAUACCUAGAUUCUUCCGCGCUGUACGGUACAUGAGGAUCACCCAUGUAGAAGGAGGUGGCA |  |  | 23.5 nM | 29.7 nM |
